Measured values published in ChEMBL document CHEMBL4387704, “Design, synthesis and biological evaluation of novel isoindolinone derivatives as potent histone deacetylase inhibitors” (Eur J Med Chem, 2019).
The source made the active and inactive calls. The rule behind the calls is not given here.

Assays:
MDA-MB-468 = assay: Growth inhibition of human MDA-MB-468 cells assessed as cell growth inhibition at 10 uM incubated for 48 hrs by sulforhodamine B assay; assay type: functional; conditions: MDA-MB-468, 48 h, read-out: GI
SNB-19 = assay: Growth inhibition of human SNB19 cells assessed as cell growth inhibition at 10 uM incubated for 48 hrs by sulforhodamine B assay; assay type: functional; conditions: SNB-19, 48 h, read-out: GI
HOP-62 = assay: Growth inhibition of human HOP62 cells assessed as cell growth inhibition at 10 uM incubated for 48 hrs by sulforhodamine B assay; assay type: functional; conditions: HOP-62, 48 h, read-out: GI
HCT-15 = assay: Growth inhibition of human HCT15 cells assessed as cell growth inhibition at 10 uM incubated for 48 hrs by sulforhodamine B assay; assay type: functional; conditions: HCT-15, 48 h, read-out: GI
M14 = assay: Growth inhibition of human M14 cells assessed as cell growth inhibition at 10 uM incubated for 48 hrs by sulforhodamine B assay; assay type: functional; conditions: M14, 48 h, read-out: GI
SK-MEL-28 = assay: Growth inhibition of human SK-MEL-28 cells assessed as cell growth inhibition at 10 uM incubated for 48 hrs by sulforhodamine B assay; assay type: functional; conditions: SK-MEL-28, 48 h, read-out: GI
IGROV-1 = assay: Growth inhibition of human IGROV1 cells assessed as cell growth inhibition at 10 uM incubated for 48 hrs by sulforhodamine B assay; assay type: functional; conditions: IGROV-1, 48 h, read-out: GI
[1] = Terminal half life in Sprague-Dawley rat at 1 mg/kg, iv by LC-MS/MS analysis; assay type: ADME, organism-based; conditions: in vivo, read-out: beta t1/2 (converted)
Outline: (§1)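 Male SD rats (199-214 g), three per route, single dose 1 mg/kg iv or 10 mg/kg po. Jugular blood (~200 μL) into heparinized tubes at set times; plasma by centrifugation, protein precipitation with acetonitrile containing verapamil and glibenclamide; drug measured by LC-MS/MS.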

ACHN = assay: Growth inhibition of human ACHN cells assessed as cell growth inhibition at 10 uM incubated for 48 hrs by sulforhodamine B assay; assay type: functional; conditions: read-out: GI
SK-MEL-2 = assay: Growth inhibition of human SK-MEL-2 cells assessed as cell growth inhibition at 10 uM incubated for 48 hrs by sulforhodamine B assay; assay type: functional; conditions: SK-MEL-2, 48 h, read-out: GI
SK-OV-3 = assay: Growth inhibition of human SKOV3 cells assessed as cell growth inhibition at 10 uM incubated for 48 hrs by sulforhodamine B assay; assay type: functional; conditions: SK-OV-3, 48 h, read-out: GI
Histone deacetylase 2 = Histone deacetylase 2 (Homo sapiens, UniProt Q92769); assay: Inhibition of HDAC2 (unknown origin) using Fluor de Lys substrate by fluorescence assay relative to control
Outline: (§2)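 Recombinant HDAC isoform assays run by a contract lab. Compounds in DMSO, 10-dose IC50 mode, 3-fold serial dilution from 50 μM. Duplicate runs; IC50 from curve fitting.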

MCF7 [2] = assay: Antiproliferative activity against human MCF7 assessed as reduction in cell viability measured after 72 hrs using alamar blue based fluorescence method; assay type: functional; conditions: MCF7, 72 h
Outline: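 HCT116 and MCF-7 grown in McCoy's 5A with 10% FBS and penicillin/streptomycin at 37 °C, 5% CO2. Cells plated in 96-well format and exposed to drug for 72 h. Alamar blue (1 mM solution) added, incubated 5–6 h, fluorescence read at 530/590 nm.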

MCF7 [3] = assay: Potency index, ratio of IC50 of chidamide to IC50 of test compound against human MCF7 cells; assay type: functional
[4] = biological target: Histone deacetylase 7 (Homo sapiens) (UniProt Q8WUI4); assay: Inhibition of HDAC7 (unknown origin) using Fluor de Lys substrate by fluorescence assay relative to control; outline: as §2
[5] = Terminal half life in Sprague-Dawley rat at 10 mg/kg, po by LC-MS/MS analysis; assay type: ADME, organism-based; conditions: in vivo, read-out: beta t1/2 (converted); outline: as §1
[6] = biological target: Class 1 histone deacetylase (Homo sapiens) (UniProt Q13547+O15379+Q92769+Q9BY41); assay: Inhibition of class I HDAC in human MCF7 cells assessed as increase in cellular histone H3 acetylation levels incubated for 24 hrs by Western blot; assay type: cell-based
Outline: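 MCF-7 cells (1×10^6) seeded overnight, treated 24 h at 0.25, 2.5 or 25 μM. Lysed with protease inhibitor (EDTA-free); 30 µg total protein run on SDS-PAGE, blotted to nitrocellulose, probed for acetyl-H3, ECL detection.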

Hs-578T = assay: Growth inhibition of human Hs 578T cells assessed as cell growth inhibition at 10 uM incubated for 48 hrs by sulforhodamine B assay; assay type: functional; conditions: read-out: GI
[7] = Oral bioavailability in Sprague-Dawley rat at 10 mg/kg by LC-MS/MS analysis; assay type: ADME, organism-based; conditions: in vivo; outline: as §1
SF-295 = assay: Growth inhibition of human SF295 cells assessed as cell growth inhibition at 10 uM incubated for 48 hrs by sulforhodamine B assay; assay type: functional; conditions: SF-295, 48 h, read-out: GI
A498 = assay: Growth inhibition of human A498 cells assessed as cell growth inhibition at 10 uM incubated for 48 hrs by sulforhodamine B assay; assay type: functional; conditions: A498, 48 h, read-out: GI
BT-549 = assay: Growth inhibition of human BT549 cells assessed as cell growth inhibition at 10 uM incubated for 48 hrs by sulforhodamine B assay; assay type: functional; conditions: BT-549, 48 h, read-out: GI
Homo sapiens = species: Homo sapiens; assay: Selectivity index, ratio of IC50 of HDCA11 (unknown origin) to IC50 of HDCA1 (unknown origin)
[8] = biological target: Histone deacetylase 5 (Homo sapiens) (UniProt Q9UQL6); assay: Inhibition of HDAC5 (unknown origin) using Fluor de Lys substrate by fluorescence assay relative to control; outline: as §2
SF-539 = assay: Growth inhibition of human SF539 cells assessed as cell growth inhibition at 10 uM incubated for 48 hrs by sulforhodamine B assay; assay type: functional; conditions: SF-539, 48 h, read-out: GI
UO-31 = assay: Growth inhibition of human UO31 cells assessed as cell growth inhibition at 10 uM incubated for 48 hrs by sulforhodamine B assay; assay type: functional; conditions: UO-31, 48 h, read-out: GI
Histone deacetylase 1 = Histone deacetylase 1 (Homo sapiens, UniProt Q13547); assay: Inhibition of HDAC1 (unknown origin) using Fluor de Lys substrate by fluorescence assay relative to control; conditions: read-out: IC50
[9] = AUC (0 to t) in Sprague-Dawley rat at 10 mg/kg, po by LC-MS/MS analysis; assay type: ADME, organism-based; conditions: in vivo
[10] = AUC (0 to t) in Sprague-Dawley rat at 1 mg/kg, iv by LC-MS/MS analysis; assay type: ADME, organism-based; conditions: in vivo
OVCAR-4 = assay: Growth inhibition of human OVCAR4 cells assessed as cell growth inhibition at 10 uM incubated for 48 hrs by sulforhodamine B assay; assay type: functional; conditions: OVCAR-4, 48 h, read-out: GI
NCI/ADR-RES = assay: Growth inhibition of human NCI/ADR-RES cells assessed as cell growth inhibition at 10 uM incubated for 48 hrs by sulforhodamine B assay; assay type: functional; conditions: read-out: GI
Histone deacetylase 8 = Histone deacetylase 8 (Homo sapiens, UniProt Q9BY41); assay: Inhibition of HDAC8 (unknown origin) using Fluor de Lys substrate by fluorescence assay relative to control; outline: as §2
Sequence of Histone deacetylase 8 (Q9BY41 whole entry): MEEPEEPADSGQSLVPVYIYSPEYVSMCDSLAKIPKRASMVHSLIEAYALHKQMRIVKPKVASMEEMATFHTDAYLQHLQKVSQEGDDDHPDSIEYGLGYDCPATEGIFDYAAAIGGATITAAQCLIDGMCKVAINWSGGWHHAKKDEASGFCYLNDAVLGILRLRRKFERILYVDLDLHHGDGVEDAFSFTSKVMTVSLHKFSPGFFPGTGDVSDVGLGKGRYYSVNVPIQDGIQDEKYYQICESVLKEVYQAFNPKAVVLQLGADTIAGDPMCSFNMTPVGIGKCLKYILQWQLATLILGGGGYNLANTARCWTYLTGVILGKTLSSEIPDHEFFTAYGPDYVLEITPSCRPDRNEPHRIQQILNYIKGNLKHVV

Sequence of Histone deacetylase 7 (Homo sapiens) (Q8WUI4 whole entry): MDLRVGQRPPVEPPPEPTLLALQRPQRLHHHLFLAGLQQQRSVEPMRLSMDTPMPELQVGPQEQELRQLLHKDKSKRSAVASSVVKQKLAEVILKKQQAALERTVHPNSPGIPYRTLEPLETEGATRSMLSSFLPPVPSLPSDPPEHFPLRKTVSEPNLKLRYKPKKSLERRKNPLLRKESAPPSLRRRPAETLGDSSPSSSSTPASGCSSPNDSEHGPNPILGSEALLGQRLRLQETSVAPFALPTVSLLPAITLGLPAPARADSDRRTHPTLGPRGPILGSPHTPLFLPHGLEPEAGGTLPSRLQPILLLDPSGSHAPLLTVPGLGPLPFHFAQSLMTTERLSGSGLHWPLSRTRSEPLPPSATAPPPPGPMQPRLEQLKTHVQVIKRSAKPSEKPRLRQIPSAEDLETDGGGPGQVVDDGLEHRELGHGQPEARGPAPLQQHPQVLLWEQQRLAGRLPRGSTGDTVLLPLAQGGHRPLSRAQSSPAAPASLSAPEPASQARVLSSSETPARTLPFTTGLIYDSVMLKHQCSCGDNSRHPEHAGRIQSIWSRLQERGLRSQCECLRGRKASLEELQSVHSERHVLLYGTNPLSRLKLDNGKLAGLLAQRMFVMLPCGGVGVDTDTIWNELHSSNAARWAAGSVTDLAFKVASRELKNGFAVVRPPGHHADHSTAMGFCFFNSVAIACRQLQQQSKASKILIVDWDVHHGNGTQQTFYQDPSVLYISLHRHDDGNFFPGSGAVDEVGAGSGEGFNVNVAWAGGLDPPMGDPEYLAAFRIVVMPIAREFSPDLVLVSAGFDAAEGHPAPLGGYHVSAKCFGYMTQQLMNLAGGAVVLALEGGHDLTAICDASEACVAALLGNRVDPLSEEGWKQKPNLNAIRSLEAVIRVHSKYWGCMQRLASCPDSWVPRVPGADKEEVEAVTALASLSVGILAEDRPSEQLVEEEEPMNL
Sequence of Histone deacetylase 5 (Homo sapiens) (Q9UQL6 whole entry): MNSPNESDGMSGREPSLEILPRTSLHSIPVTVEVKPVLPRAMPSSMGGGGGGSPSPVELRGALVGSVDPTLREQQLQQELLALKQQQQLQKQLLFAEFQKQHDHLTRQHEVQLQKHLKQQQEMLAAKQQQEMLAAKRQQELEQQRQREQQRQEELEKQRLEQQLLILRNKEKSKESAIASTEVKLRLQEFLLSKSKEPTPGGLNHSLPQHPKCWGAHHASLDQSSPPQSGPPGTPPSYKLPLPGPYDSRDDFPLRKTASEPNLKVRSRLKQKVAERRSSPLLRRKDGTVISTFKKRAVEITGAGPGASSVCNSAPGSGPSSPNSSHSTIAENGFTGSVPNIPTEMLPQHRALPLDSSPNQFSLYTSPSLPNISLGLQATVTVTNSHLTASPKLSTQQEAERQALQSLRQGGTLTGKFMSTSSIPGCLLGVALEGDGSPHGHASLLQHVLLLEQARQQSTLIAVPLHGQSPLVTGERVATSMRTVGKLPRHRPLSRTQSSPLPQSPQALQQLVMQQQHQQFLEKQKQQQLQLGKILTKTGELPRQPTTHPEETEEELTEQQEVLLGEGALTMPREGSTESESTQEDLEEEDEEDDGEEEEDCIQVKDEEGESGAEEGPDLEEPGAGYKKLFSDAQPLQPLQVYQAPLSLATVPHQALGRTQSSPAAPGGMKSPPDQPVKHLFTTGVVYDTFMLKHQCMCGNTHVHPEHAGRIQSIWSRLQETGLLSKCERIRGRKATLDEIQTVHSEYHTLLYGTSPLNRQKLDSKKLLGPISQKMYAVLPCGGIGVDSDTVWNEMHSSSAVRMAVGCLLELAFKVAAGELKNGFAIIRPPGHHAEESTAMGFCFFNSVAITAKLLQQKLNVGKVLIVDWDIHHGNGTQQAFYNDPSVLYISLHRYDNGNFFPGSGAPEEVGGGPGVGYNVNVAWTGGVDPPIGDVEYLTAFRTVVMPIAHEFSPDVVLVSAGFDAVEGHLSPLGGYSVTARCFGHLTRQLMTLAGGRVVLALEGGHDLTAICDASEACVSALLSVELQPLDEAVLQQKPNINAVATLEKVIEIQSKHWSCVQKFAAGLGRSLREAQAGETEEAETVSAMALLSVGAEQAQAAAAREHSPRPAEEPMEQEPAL
Sequence of Histone deacetylase 1 (Q13547 whole entry): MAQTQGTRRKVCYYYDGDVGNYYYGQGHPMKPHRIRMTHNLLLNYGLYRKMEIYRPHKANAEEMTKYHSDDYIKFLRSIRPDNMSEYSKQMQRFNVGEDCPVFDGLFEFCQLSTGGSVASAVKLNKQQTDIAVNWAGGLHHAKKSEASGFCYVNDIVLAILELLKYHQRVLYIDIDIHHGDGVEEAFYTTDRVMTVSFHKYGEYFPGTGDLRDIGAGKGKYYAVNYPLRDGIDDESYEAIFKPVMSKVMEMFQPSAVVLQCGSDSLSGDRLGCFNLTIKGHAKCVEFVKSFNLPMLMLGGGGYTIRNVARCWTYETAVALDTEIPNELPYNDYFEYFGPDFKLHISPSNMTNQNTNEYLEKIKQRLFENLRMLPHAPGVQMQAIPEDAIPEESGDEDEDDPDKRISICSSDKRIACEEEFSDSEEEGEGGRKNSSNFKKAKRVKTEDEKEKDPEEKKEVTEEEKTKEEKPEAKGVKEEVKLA
Sequence of Class 1 histone deacetylase (Homo sapiens) (O15379 whole entry, looked up): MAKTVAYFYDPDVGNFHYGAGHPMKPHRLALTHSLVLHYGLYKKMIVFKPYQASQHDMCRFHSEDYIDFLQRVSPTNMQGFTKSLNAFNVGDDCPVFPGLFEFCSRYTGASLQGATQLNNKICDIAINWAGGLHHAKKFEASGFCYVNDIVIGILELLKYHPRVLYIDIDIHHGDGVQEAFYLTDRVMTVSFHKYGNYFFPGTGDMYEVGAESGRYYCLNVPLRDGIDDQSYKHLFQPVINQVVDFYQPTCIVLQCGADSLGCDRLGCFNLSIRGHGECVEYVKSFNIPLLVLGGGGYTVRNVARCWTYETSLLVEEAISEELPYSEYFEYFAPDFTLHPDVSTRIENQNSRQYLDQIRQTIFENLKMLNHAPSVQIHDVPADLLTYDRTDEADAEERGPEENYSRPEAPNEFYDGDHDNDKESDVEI
Sequence of Class 1 histone deacetylase (Homo sapiens) (Q13547 whole entry, looked up): as the sequence (Q13547 whole entry) above
Sequence of Class 1 histone deacetylase (Homo sapiens) (Q92769 whole entry, looked up): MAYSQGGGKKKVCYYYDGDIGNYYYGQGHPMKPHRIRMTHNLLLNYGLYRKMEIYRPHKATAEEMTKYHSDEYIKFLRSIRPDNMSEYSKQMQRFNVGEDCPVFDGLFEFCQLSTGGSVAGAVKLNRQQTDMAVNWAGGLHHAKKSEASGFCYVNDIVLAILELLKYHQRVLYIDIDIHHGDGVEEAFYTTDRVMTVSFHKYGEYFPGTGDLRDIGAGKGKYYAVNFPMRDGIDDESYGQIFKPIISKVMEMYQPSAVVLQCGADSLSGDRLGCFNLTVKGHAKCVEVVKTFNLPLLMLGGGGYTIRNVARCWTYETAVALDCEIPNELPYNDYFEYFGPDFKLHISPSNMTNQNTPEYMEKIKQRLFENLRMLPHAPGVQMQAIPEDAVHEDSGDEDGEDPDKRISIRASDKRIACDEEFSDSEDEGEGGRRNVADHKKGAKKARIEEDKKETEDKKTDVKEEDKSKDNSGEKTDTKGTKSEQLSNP
Sequence of Class 1 histone deacetylase (Homo sapiens) (Q9BY41 whole entry, looked up): as the sequence (Q9BY41 whole entry) above
Sequence of Histone deacetylase 2 (Q92769 whole entry, canonical isoform): as the sequence (Q92769 whole entry, looked up) above

With `Nc1cc(F)ccc1NC(=O)c1ccc(CNC(=O)/C=C2\NC(=O)c3ccccc32)cc1` as the molecule, how does the inhibition of growth at 10 µM (MDA-MB-468) read?
Its inhibition of growth at 10 µM is 9.71%.

What about the inhibition of growth at 10 µM (SNB-19) of the same molecule?
The inhibition of growth at 10 µM was 13.6%.

What about the inhibition of growth at 10 µM (HOP-62) of the same molecule?
The inhibition of growth at 10 µM was 29.9%.

And the inhibition of growth at 10 µM (HCT-15)?
Its inhibition of growth at 10 µM is 0.12%.

What about the inhibition of growth at 10 µM (M14) of the same molecule?
The inhibition of growth at 10 µM was 29.4%.

What about the inhibition of growth at 10 µM (SK-MEL-28) of the same molecule?
Its inhibition of growth at 10 µM is 33.8%.

What about the inhibition of growth at 10 µM (IGROV-1) of the same molecule?
Its inhibition of growth at 10 µM is 22.8%.

What about the half-life [1] of the same molecule?
The half-life was 23.4 min.

And the inhibition of growth at 10 µM (ACHN)?
The inhibition of growth at 10 µM was 15%.

And the inhibition of growth at 10 µM (SK-MEL-2)?
Its inhibition of growth at 10 µM is 52%.

And the inhibition of growth at 10 µM (SK-OV-3)?
Its inhibition of growth at 10 µM is 29.5%.

What about the IC50 (Histone deacetylase 2) of the same molecule?
Its IC50 is 0.075 µM.

What about the IC50 (MCF7 [2]) of the same molecule?
Its IC50 is 14.6 µM.

And the “Ratio IC50” value (MCF7 [3])?
Its value is 2.

And the inhibition [4]?
The inhibition was “inactive”.

What about the half-life [5] of the same molecule?
The half-life was 78 min.

What about the inhibition [6] of the same molecule?
Its inhibition is “Dose-dependent effect”.

What about the inhibition of growth at 10 µM (Hs-578T) of the same molecule?
The inhibition of growth at 10 µM was 29.3%.

What about the bioavailability [7] of the same molecule?
Its bioavailability is 16%.

What about the inhibition of growth at 10 µM (SF-295) of the same molecule?
The inhibition of growth at 10 µM was 16.2%.

What about the inhibition of growth at 10 µM (A498) of the same molecule?
The inhibition of growth at 10 µM was 47.1%.

And the inhibition of growth at 10 µM (BT-549)?
The inhibition of growth at 10 µM was 6.06%.

And the Ratio IC50 (Homo sapiens)?
The Ratio IC50 was 10.

And the inhibition [8]?
The inhibition was “inactive”.

And the inhibition of growth at 10 µM (SF-539)?
The inhibition of growth at 10 µM was 44.8%.

And the inhibition of growth at 10 µM (UO-31)?
Its inhibition of growth at 10 µM is 50.1%.

What about the IC50 (Histone deacetylase 1) of the same molecule?
The IC50 was 0.0651 µM.

And the AUC(0-t) [9]?
Its AUC(0-t) is 1710 ng·h/mL.

What about the AUC(0-t) [10] of the same molecule?
Its AUC(0-t) is 781 ng·h/mL.

What about the inhibition of growth at 10 µM (OVCAR-4) of the same molecule?
Its inhibition of growth at 10 µM is 21.3%.

And the inhibition of growth at 10 µM (NCI/ADR-RES)?
Its inhibition of growth at 10 µM is 18%.

And the IC50 (Histone deacetylase 8)?
The IC50 was 1.08 µM.
